# Several values for one entry are separate records, joined by “and”; a condition that tells them apart may be missing. Equal values may be shown once. Entries after “also recorded” stand apart in the source; their conditions may differ.
# Assays:
# [1] = tested on: Salmonella Typhimurium TA98; test: Bacterial reverse mutation test; assay type: cell-based; conditions: for Induction of revertant colonies compared with vehicle control: absence of metabolic activation; for Induction of revertants: presence of S9
# [2] = tested on: Balb/c 3T3 clone A31-1-1 cells; test: BALB/c 3T3 cell transformation assay; assay type: cell-based; conditions: for Induction of foci / cell transformation: concentrations of up to 50 µM
# [3] = tested on: mouse fibroblast C3H/M2 cells; conditions: ref Pfau etal., 1999, cited from earlier work; for Malignant transformation: in the presence of rat-liver S9; for Cell transformation: without metabolic activation
# [4] = tested on: human colon epithelial cells (HCEC); test: Cytotoxicity, CellTiter-Glo luminescent cell viability assay; assay type: cell-based; conditions: for LOAEL / NOAEL / BMD5 / BMD10 / BMDU5 / BMDL10 / BMDL5 / BMDU10 / IC50: 24 h; for BMD5: 5% benchmark dose; for BMD10: 10% benchmark dose; for BMDU5: highest benchmark dose upper bound, Hill models; for BMDU5 / BMDL5: 5% response; for BMDL10: lower bound; for BMDL10 / BMDU10: 10% response; for BMDL5: lowest benchmark dose lower bound, exponential models; for BMDU10: upper bound; for IC10 (95% CI): mean of 3 experiments; for IC50: Homo sapiens, read-out: IC50 (95% CI)
# L. rossiae DSM 15184 = test: Microbial MelQx transformation in mYCFA with glycerol; assay type: in vitro ADME, Lactobacillus rossiae; conditions: 100 µM MelQx, anaerobic, 37 °C, 3 days
# L. reuteri ATCC 55730 = test: as above; assay type: in vitro ADME, Lactobacillus reuteri; conditions: 100 µM MelQx, anaerobic, 37 °C, 3 days
# [5] = tested on: complex human gut microbiota; test: MelQx transformation by complex human colon microbiota; assay type: in vitro ADME; conditions: absence of glycerol, 100 μM MelQx, 37 °C, 72 h
# In short: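 Faecal microbiota from a healthy person were immobilised in gellan-xanthan gel beads under strict anaerobiosis and inoculated (30% v/v) into a proximal-colon reactor (37 °C, pH 5.7). It was linked to a distal-colon reactor (37 °C, pH 6.8). PC and DC effluents seeded triplicate mYCFA batch fermentations. Supernatants were alkalinised with Na2CO3, extracted thrice with ethyl acetate, concentrated and analysed by LC-ESI-MS2.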
# bacteria [6] = conditions: cited from earlier work; for Mutagenic activity: 1 µg/plate, similar experimental conditions, ref Vanhaecke etal., 2008b
# [7] = Stability of MelQx-M1 under Ames assay conditions; assay type: in vitro ADME; conditions: 10% rat liver S9, 1 µM, 30 min, 37 °C
# [8] = tested on: human colon epithelial cells from a different origin; conditions: in presence of sulfotransferases; ref Herbst etal. (2006); cited from earlier work
# bacteria [9] = test: Ames test; assay type: cell-based; conditions: 1 µg/plate, expectation of the authors
# BALB/c 3T3 cells = conditions: non-cytotoxic concentrations; ref Nicken etal., 2015; cited from earlier work
# rat intestinal tissues = conditions: ref Nicken etal., 2015; cited from earlier work
# [10] = −S9, dose 5 µg/plate, positive control
# [11] = +S9, dose 0.08 µM (0.01 µg/plate)
# [12] = +S9, dose 0.2 µM (0.23 µM in text; 0.03 µg/plate MelQx, 0.04 MelQx-M1)
# [13] = +S9, dose 0.8 µM (0.11 µg/plate MelQx, 0.13 MelQx-M1)
# [14] = +S9, dose 2.3 µM (0.32 µg/plate MelQx, 0.40 MelQx-M1)
# [15] = +S9, dose 7.7 µM (1.1 µg/plate MelQx, 1.3 MelQx-M1)
# [16] = −S9, dose 0.08 µM (0.01 µg/plate)
# [17] = −S9, dose 0.2 µM (0.03 µg/plate MelQx, 0.04 MelQx-M1)
# [18] = −S9, dose 0.8 µM (0.11 µg/plate MelQx, 0.13 MelQx-M1)
# [19] = −S9, dose 2.3 µM (0.32 µg/plate MelQx, 0.40 MelQx-M1)
# [20] = −S9, dose 7.7 µM (1.1 µg/plate MelQx, 1.3 MelQx-M1)
# [21] = 0.1 µM, 72 h exposure, n = 9–10
# [22] = 0.5 µM, 72 h exposure, n = 9–10
smiles,measurement,setting,value
"O=[N+]([O-])c1ccc2c(c1)Cc1ccccc1-2 [2-nitrofluorene, 2-Nitrofluorene]",Mutagenic activity,[1]; [10],616 ± 18 revertants/plate
Cc1ccc2cc3c(ccc4ccccc43)c3c2c1CC3 [3-methylcholanthrene],Number of foci per plate,"[2]; 15 µM, positive control","Medium (control), 0.1% DMSO, 15 µM 3-methylcholanthrene (MCA, positive control) induced 0.2 ± 0.4, 0 ± 0, and 14.1 ± 4.5 foci per plate, respectively. NT, not tested in this study. Data are displayed as mean ± SD (n = 9–10)."
"Nc1ccc([N+](=O)[O-])cc1N [4-NPD, 4-nitro-o-phenylenediamine]",Mutagenic activity,[1]; [10],695 ± 5 revertants/plate
"Cn1c(N)nc2c3cccnc3ccc21 [IQ, 2-amino-3-methylimidazo[4,5-f]quinoline]",Malignant transformation,[3],all induced malignant transformation
same,Cell transformation,[3],none of the HCAs induced cell transformation
"Cc1cnc2ccc3c(nc(N)n3C)c2n1 [MelQx, 2-Amino-3,8-dimethylimidazo[4,5-f]quinoxaline]",LOAEL,[4],50 µM
same,NOAEL,[4],10 µM
same,BMD5,[4],26.5 µM
same,BMD10,[4],55.2 µM
same,BMDU5,[4],55.8 µM
same,BMDL10,[4],8.8 µM
same,BMDL5,[4],4.1 µM
same,BMDU10,[4],87.6 µM
same,Concentrations that reduced cell viability,[4]; 24 h exposure,≥ 50 µM
same,IC10 (95% CI),[4]; 24 h exposure,52 (31–87) µM
same,IC50,[4],272 µM
same,Mutagenic activity,[1]; [11],352 ± 4 revertants/plate
same,Mutagenic activity,[1]; [12],980 ± 20 revertants/plate
same,Mutagenic activity,[1]; [13],1264 ± 38 revertants/plate
same,Mutagenic activity,[1]; [14],1449 ± 132 revertants/plate
same,Mutagenic activity,[1]; [15],>1500 revertants/plate
same,Mutagenic activity,"[1]; +S9, dose 23–769 µM (3.2–107 µg/plate)",>1500 revertants/plate
same,Induction of revertant colonies compared with vehicle control,[1],did not induce a significantly higher number of revertant colonies
same,Induction of revertants,[1],induced a significant and concentration-dependent increase of the number of revertants
same,Mutagenic activity,[1]; [16],23 ± 1 revertants/plate
same,Mutagenic activity,[1]; [17],21 ± 2 revertants/plate
same,Mutagenic activity,[1]; [18],20 ± 1 revertants/plate
same,Mutagenic activity,[1]; [19],21 ± 1 revertants/plate
same,Mutagenic activity,[1]; [20],20 ± 1 revertants/plate
same,Mutagenic activity,"[1]; −S9, dose 23–769 µM (3.2–107 µg/plate)",21–22 revertants/plate
same,Number of foci per plate,[2]; [21],0.1 ± 0.3
same,Number of foci per plate,[2]; [22],0.5 ± 0.7
same,Number of foci per plate,"[2]; 5 µM, 72 h exposure, n = 9–10",0.1 ± 0.3
same,Number of foci per plate,"[2]; 10 µM, 72 h exposure, n = 9–10",0.6 ± 0.7
same,Number of foci per plate,"[2]; 50 µM, 72 h exposure, n = 9–10",0.6 ± 1.2
same,Induction of foci / cell transformation,[2],neither MelQx nor MelQx-M1 induced a significant amount of foci; also recorded: no detectable cell transformation
same,Transformation efficiency on the basis of peak area (LC-ESI-MS2),L. rossiae DSM 15184,72% ± 1.5%
same,Transformation efficiency on the basis of peak area (LC-ESI-MS2),L. reuteri ATCC 55730,87% ± 0.9%
same,Transformation of MelQx to MelQx-M1,[5],no transformation
same,Mutagenicity relative to PhIP,"bacteria [6]; Ames test, ref Pfau etal., 1999",about 10 times
same,Malignant transformation,[3],all induced malignant transformation
same,Cell transformation,[3],none of the HCAs induced cell transformation
"Cc1cnc2ccc3c(c2n1)N1CCC(O)N=C1N3C (stereo not drawn) [MelQx-M1, 9-hydroxyl-2,7-dimethyl-7,9,10,11-tetrahydropyrimido[2′,1′:2,3]imidazo[4,5-f]quinoxaline]",LOAEL,[4],350 µM
same,NOAEL,[4],200 µM
same,BMD5,[4],262.2 µM
same,BMD10,[4],334.6 µM
same,BMDU5,[4],334 µM and 333.7 µM
same,BMDL10,[4],272.8 µM
same,BMDL5,[4],204 µM and 204.1 µM
same,BMDU10,[4],366.1 µM
same,IC10 (95% CI),[4]; 24 h exposure,316 (285–351) µM
same,IC50,[4],617 µM
same,Mutagenic activity,[1]; [11],44 ± 1 revertants/plate
same,Mutagenic activity,[1]; [12],66 ± 5 revertants/plate
same,Mutagenic activity,[1]; [13],182 ± 13 revertants/plate
same,Mutagenic activity,[1]; [14],358 ± 4 revertants/plate
same,Mutagenic activity,[1]; [15],770 ± 7 revertants/plate
same,Mutagenic activity,"[1]; +S9, dose 23 µM (4.0 µg/plate)",1000 ± 20 revertants/plate
same,Mutagenic activity,"[1]; +S9, dose 77–769 µM (14–135 µg/plate)",>1500 revertants/plate
same,Induction of revertant colonies compared with vehicle control,[1],did not induce a significantly higher number of revertant colonies
same,Mutagenic activity relative to MelQx in terms of revertants/plate,[1]; after microbial transformation of MelQx to MelQx-M1,3%–26%
same,Induction of revertants,[1],induced a significant and concentration-dependent increase of the number of revertants
same,Mutagenic activity,[1]; [16],21 ± 1 revertants/plate
same,Mutagenic activity,[1]; [17],21 ± 1 revertants/plate
same,Mutagenic activity,[1]; [18],21 ± 1 revertants/plate
same,Mutagenic activity,[1]; [19],22 ± 2 revertants/plate
same,Mutagenic activity,[1]; [20],31 ± 2 revertants/plate
same,Mutagenic activity,"[1]; −S9, dose 23 µM (4.0 µg/plate)",32 ± 3 revertants/plate
same,Mutagenic activity,"[1]; −S9, dose 77–769 µM (14–135 µg/plate)",41–54 revertants/plate
same,Number of foci per plate,[2]; [21],1.1 ± 1.2
same,Number of foci per plate,[2]; [22],0.1 ± 0.3
same,Number of foci per plate,"[2]; 1 µM, 72 h exposure, n = 9–10",0.5 ± 0.7
same,Number of foci per plate,"[2]; 2 µM, 72 h exposure, n = 9–10",0.1 ± 0.3
same,Number of foci per plate,"[2]; 3 µM, 72 h exposure, n = 9–10",0.1 ± 0.3
same,Number of foci per plate,"[2]; 4 µM, 72 h exposure, n = 9–10",0.2 ± 0.4
same,Number of foci per plate,"[2]; 5 µM, 72 h exposure, n = 9–10",0 ± 0
same,Number of foci per plate,"[2]; 6 µM, 72 h exposure, n = 9–10",0.6 ± 0.8
same,Number of foci per plate,"[2]; 7 µM, 72 h exposure, n = 9–10",0.7 ± 1.5
same,Number of foci per plate,"[2]; 10 µM, 72 h exposure, n = 9–10",1.4 ± 2.2
same,Number of foci per plate,"[2]; 50 µM, 72 h exposure, n = 9–10",0 ± 0
same,Induction of foci / cell transformation,[2],neither MelQx nor MelQx-M1 induced a significant amount of foci; also recorded: no detectable cell transformation
same,Stability in the presence of S9,[7],generation of small amounts of MelQx as a decomposition product
"Cn1c(NO)nc2ncc(-c3ccccc3)cc21 [N-OH-PhIP, 2-hydroxyamino-1-methyl-6-phenylimidazo[4,5-b]pyridine]",Malignant transformation,[8],induced malignant transformation
"Cn1c(N)nc2ncc(-c3ccccc3)cc21 [PhIP, 2-amino-1-methyl-6-phenylimidazo[4,5-b]pyridine]",Mutagenic activity,bacteria [6],1700 revertants/µg
same,Malignant transformation,[3],all induced malignant transformation
same,Cell transformation,[3],none of the HCAs induced cell transformation
"C[n+]1c2n(c3ncc(-c4ccccc4)cc31)CCC(O)N2.[Cl-] (stereo not drawn) [PhIP-M1, 7-hydroxy-5-methyl-3-phenyl-6,7,8,9-tetrahydropyrido[3’,2’:4,5]imidazo[1,2-a]pyrimidin-5-ium chloride]",Expected mutagenic activity,bacteria [9],50 revertants/µg
same,Mutagenic activity,bacteria [6],46 ± 2 revertants/µg
same,Malignant transformation of BALB/c 3T3 cells,BALB/c 3T3 cells,did not induce malignant transformation; also recorded: does not induce cell transformation
same,Cytotoxicity,rat intestinal tissues,not being cytotoxic
